# Measurements reported in ChEMBL document CHEMBL1155916, “Fluorinated phenylcyclopropylamines. Part 5: Effects of electron-withdrawing or -donating aryl substituents on the inhibition of monoamine oxidases A and B by 2-aryl-2-fluoro-cyclopropylamines” (Bioorg Med Chem, 2008).
# What was measured:
# [1] = biological target: T1, Amine oxidase [flavin-containing] A (Homo sapiens, UniProt P21397); test: Inhibition of human recombinant MAOA
# T1 sequence (P21397 whole entry): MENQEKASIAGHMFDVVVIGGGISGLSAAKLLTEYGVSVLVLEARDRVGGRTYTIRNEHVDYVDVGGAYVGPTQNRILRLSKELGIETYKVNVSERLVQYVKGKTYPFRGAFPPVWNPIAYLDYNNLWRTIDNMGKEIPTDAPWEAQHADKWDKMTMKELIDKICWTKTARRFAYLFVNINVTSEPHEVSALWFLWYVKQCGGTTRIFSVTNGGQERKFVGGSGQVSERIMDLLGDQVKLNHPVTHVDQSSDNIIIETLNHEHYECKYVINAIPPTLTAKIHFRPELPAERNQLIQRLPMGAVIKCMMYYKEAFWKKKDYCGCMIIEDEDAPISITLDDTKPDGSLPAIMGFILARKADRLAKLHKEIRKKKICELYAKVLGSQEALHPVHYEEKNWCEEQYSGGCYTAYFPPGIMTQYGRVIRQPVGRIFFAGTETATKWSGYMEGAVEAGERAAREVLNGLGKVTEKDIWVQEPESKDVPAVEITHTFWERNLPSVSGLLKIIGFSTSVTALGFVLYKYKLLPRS
# How it was run: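 Recombinant human mitochondrial MAO A, desalted into 50 mM K phosphate pH 7.2 with 0.8% octyl-glucoside. Enzyme (4.4 µg) preincubated 10 min at 10 °C with varying inhibitor concentrations (DMSO) in substrate-free mix: 50 mM K phosphate pH 7.2, 0.5% reduced Triton X-100, 6% DMSO.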
# [2] = biological target: T2, Amine oxidase [copper-containing] 3 (Rattus norvegicus, UniProt O08590); test: Inhibition of rat CAO
# T2 sequence (O08590 whole entry): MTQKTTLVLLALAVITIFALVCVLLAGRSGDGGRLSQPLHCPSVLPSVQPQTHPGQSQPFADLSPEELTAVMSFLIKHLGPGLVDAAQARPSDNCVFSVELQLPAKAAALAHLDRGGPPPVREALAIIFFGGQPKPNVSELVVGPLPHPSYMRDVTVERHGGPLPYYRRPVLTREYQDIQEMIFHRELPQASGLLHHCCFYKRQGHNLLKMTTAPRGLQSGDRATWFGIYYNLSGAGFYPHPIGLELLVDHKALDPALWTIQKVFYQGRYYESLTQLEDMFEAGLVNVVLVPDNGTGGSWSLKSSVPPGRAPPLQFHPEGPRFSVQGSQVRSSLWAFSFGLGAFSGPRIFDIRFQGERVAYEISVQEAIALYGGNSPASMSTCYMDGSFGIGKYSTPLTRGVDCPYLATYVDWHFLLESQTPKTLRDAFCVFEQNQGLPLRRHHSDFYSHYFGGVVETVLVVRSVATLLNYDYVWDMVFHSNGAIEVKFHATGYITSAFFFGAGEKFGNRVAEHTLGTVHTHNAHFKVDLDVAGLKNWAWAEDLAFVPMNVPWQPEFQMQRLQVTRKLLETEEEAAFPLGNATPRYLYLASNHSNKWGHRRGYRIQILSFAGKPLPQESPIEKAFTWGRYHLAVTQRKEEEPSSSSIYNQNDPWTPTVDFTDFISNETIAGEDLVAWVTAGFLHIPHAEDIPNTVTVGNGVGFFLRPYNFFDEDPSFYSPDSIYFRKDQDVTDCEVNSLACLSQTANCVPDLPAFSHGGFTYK
# Homo sapiens [3] = species on record: Homo sapiens; test: Selectivity for human recombinant MAOA over human recombinant MAOB
# [4] = Inhibition of tyramine oxidase
# [5] = Dissociation constant, pKa by titrimetric method; assay type: physicochemical
# How it was run: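 Titration in 0.1 M KNO₃ at 21 °C.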
# [6] = biological target: T3, Amine oxidase [flavin-containing] B (Homo sapiens, UniProt P27338); test: Inhibition of human recombinant MAOB
# T3 sequence (P27338 whole entry): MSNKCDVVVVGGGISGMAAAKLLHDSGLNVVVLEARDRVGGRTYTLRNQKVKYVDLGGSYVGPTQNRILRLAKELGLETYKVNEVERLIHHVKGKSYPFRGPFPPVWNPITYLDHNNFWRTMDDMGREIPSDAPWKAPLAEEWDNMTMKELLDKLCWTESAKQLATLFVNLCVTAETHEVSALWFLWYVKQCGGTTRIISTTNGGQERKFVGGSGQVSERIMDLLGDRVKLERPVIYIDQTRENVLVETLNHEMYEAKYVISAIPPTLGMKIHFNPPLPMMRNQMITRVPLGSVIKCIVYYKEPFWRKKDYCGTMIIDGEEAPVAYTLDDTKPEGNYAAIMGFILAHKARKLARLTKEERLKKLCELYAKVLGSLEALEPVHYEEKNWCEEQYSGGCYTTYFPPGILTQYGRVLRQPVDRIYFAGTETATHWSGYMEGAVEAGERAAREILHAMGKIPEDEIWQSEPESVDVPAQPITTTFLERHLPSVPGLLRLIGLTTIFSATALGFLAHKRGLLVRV
# How it was run: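 Recombinant human mitochondrial MAO B was gel-filtered into 50 mM K phosphate pH 7.2 with 0.8% octyl-glucoside. Enzyme (7.0 µg) was held 10 min at 10 °C with varying inhibitor concentrations (DMSO) in 0.1 M K phosphate pH 7.2, 6% DMSO, without substrate. The reaction was started with 1 mM benzylamine, and benzaldehyde formation was read at 250 nm at 25 °C.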
# Homo sapiens [7] = species on record: Homo sapiens; test: Selectivity for human recombinant MAOB over human recombinant MAOA
# [8] = Lipophilicity, log D at pH 7.4; assay type: physicochemical; conditions: buffer
# Homo sapiens [9] = species on record: Homo sapiens; test: Selectivity for human recombinant MAOA over human recombinant MAOB
IC50 ([1]; read-out: IC50) [µM],pKa [5],IC50 [6] [µM],Ratio IC50 (Homo sapiens [7]),logD [8],Ratio IC50 (Homo sapiens [9]),SMILES,further results
,,,,,,COc1ccc(/C(=C\F)CN)cc1OC,Ki [1]: 231 µM; IC50 [2]: 0.006 µM; Ratio Ki (Homo sapiens [3]): 100
320,,,,,,NC[C@@]1(c2ccccc2)C[C@@H]1F,IC50 [4]: 12 µM
10,5.8,20,2,,,N[C@]1(c2ccccc2)C[C@]1(F)c1ccccc1 (racemic),
76,6.6,7.1,,3.13,10.7,N[C@@H]1C[C@]1(F)c1ccc(C(F)(F)F)cc1 (relative stereo),
230,7.04,30,,,7.7,Cc1ccc([C@@]2(F)C[C@H]2N)cc1 (relative stereo),
12,,6.4,,1.53,2,N[C@H]1C[C@]1(F)c1ccccc1 (relative stereo),
89,6.81,4.8,,2.66,18.5,N[C@@H]1C[C@]1(F)c1ccc(Cl)cc1 (relative stereo),
14,7.5,5.1,,,2.8,COc1ccc([C@@]2(F)C[C@@H]2N)cc1 (relative stereo),
1.6,7.19,3.7,2.3,2.23,,N[C@H]1C[C@]1(F)c1ccc(Cl)cc1 (relative stereo),
0.8,7,5.4,6.8,2.66,,N[C@H]1C[C@]1(F)c1ccc(C(F)(F)F)cc1 (relative stereo),
13,7.41,13,1,1.83,,Cc1ccc([C@@]2(F)C[C@@H]2N)cc1 (relative stereo),
,,18,,,,COc1ccc([C@@]2(F)C[C@H]2N)cc1 (relative stereo),Activity ([1]; human): Not Active
47,7.4,230,4.9,0.58,,COc1ccc([C@@]2(F)C[C@@H]2N)cc1OC (relative stereo),
,,470,,,,COc1ccc([C@@]2(F)C[C@H]2N)cc1OC (relative stereo),IC50 [1]: Not Active
65,,19,,1.78,3.4,N[C@@H]1C[C@]1(F)c1ccccc1 (stereo in doubt),

SMILES,IC50 ([1]; read-out: IC50) [µM],pKa [5],IC50 [6] [µM],Ratio IC50 (Homo sapiens [7]),logD [8],Ratio IC50 (Homo sapiens [9]),further results
N[C@@H]1C[C@]1(F)c1ccc(F)cc1 (relative stereo),270,6.88,10,,2.14,27,
N[C@H]1C[C@]1(F)c1ccc(F)cc1 (relative stereo),3.6,7.31,4.9,1.4,1.6,,
N[C@@H]1C[C@@H]1c1ccccc1 (relative stereo),,8.47,,,1.41,,
N[C@@]1(c2ccccc2)C[C@@H]1F (relative stereo),,,,100,,,
